Experimental data from ChEMBL document CHEMBL1127617, “Synthesis and biological evaluation of C-3'-modified analogs of 9(R)-dihydrotaxol” (J Med Chem, 1994).
Values after ≈ are worked out from the molar mass of the structure shown.

Experiments:
A549 = test: In vitro cytotoxicity against A549 (human lung carcinoma) cell line.; assay type: functional, cell-based
Outline: (§1)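 Inhibition of cell proliferation measured against untreated cells after 72 h incubation at 37 °C. Read-out by MTT colorimetric microtiter assay. IC50 taken as the agent concentration giving 50% inhibition of proliferation.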

[1] = Compound was tested for the concentration of agent which reduces the supernatant protein concentration (tubulin, 1 mg/mL) by 50%; ED50/ED50taxol; assay type: functional
Outline: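 Tubulin assembly assay with tubulin at 1 mg/mL, 15 min at 37 °C. Read-out is protein left in the supernatant. ED50 is the agent concentration that lowers supernatant protein by 50%. Value expressed as a ratio to the ED50 of taxol.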

B16-F10 = test: In vitro cytotoxicity against B16F10 (mouse melanoma) cell line.; assay type: functional, cell-based; outline: as §1
P388 = test: In vitro cytotoxicity against P388 (murine leukemia) cell line.; assay type: functional, cell-based; details: Mus musculus; outline: as §1
HT-29 = test: In vitro cytotoxicity against HT-29 (human colon adenocarcinoma) cell line.; assay type: functional, cell-based; outline: as §1

Structure (SMILES)	IC50 (A549)	Ratio [1]	IC50 (B16-F10)	IC50 (P388)	IC50 (HT-29)
CC(=O)O[C@@H]1C2=C(C)[C@@H](OC(=O)[C@H](O)[C@@H](NC(=O)OC(C)(C)C)[C@H]3COC(C)(C)O3)C[C@@](O)([C@@H](OC(=O)c3ccccc3)[C@@H]3[C@]4(OC(C)=O)CO[C@@H]4C[C@H](O)[C@@]3(C)[C@H]1O)C2(C)C	> 0.1 µg/mL	7.91	0.086 µg/mL (≈ 0.0982 µM)	> 0.1 µg/mL	> 0.1 µg/mL
CC(=O)O[C@@H]1C2=C(C)[C@@H](OC(=O)[C@H](O)[C@@H](NC(=O)OC(C)(C)C)c3cscn3)C[C@@](O)([C@@H](OC(=O)c3ccccc3)[C@@H]3[C@]4(OC(C)=O)CO[C@@H]4C[C@H](O)[C@@]3(C)[C@H]1O)C2(C)C	0.0063 µg/mL (≈ 0.00733 µM)	1.36	0.0003 µg/mL (≈ 0.000349 µM)	0.0014 µg/mL (≈ 0.00163 µM)	0.00092 µg/mL (≈ 0.00107 µM)
CC[C@H](NC(=O)OC(C)(C)C)[C@@H](O)C(=O)O[C@H]1C[C@@]2(O)[C@@H](OC(=O)c3ccccc3)[C@@H]3[C@]4(OC(C)=O)CO[C@@H]4C[C@H](O)[C@@]3(C)[C@@H](O)[C@H](OC(C)=O)C(=C1C)C2(C)C	0.00083 µg/mL (≈ 0.00103 µM)	0.61	0.0032 µg/mL (≈ 0.00398 µM)	0.011 µg/mL (≈ 0.0137 µM)	0.0014 µg/mL (≈ 0.00174 µM)
CCCC[C@H](NC(=O)OC(C)(C)C)[C@@H](O)C(=O)O[C@H]1C[C@@]2(O)[C@@H](OC(=O)c3ccccc3)[C@@H]3[C@]4(OC(C)=O)CO[C@@H]4C[C@H](O)[C@@]3(C)[C@@H](O)[C@H](OC(C)=O)C(=C1C)C2(C)C	0.0095 µg/mL (≈ 0.0114 µM)	2.15	0.0097 µg/mL (≈ 0.0117 µM)	0.018 µg/mL (≈ 0.0216 µM)	0.0088 µg/mL (≈ 0.0106 µM)
CC(=O)O[C@@H]1C2=C(C)[C@@H](OC(=O)[C@H](O)[C@@H](NC(=O)c3ccccc3)c3ccccc3)C[C@@](O)([C@@H](OC(=O)c3ccccc3)[C@@H]3[C@]4(OC(C)=O)CO[C@@H]4C[C@H](O)[C@@]3(C)[C@H]1O)C2(C)C	0.019 µg/mL (≈ 0.0222 µM)	0.86	0.025 µg/mL (≈ 0.0292 µM)	0.053 µg/mL (≈ 0.0619 µM)	0.08 µg/mL (≈ 0.0935 µM)
CCCC[C@@H](NC(=O)OC(C)(C)C)[C@@H](O)C(=O)O[C@H]1C[C@@]2(O)[C@@H](OC(=O)c3ccccc3)[C@@H]3[C@]4(OC(C)=O)CO[C@@H]4C[C@H](O)[C@@]3(C)[C@@H](O)[C@H](OC(C)=O)C(=C1C)C2(C)C	> 0.1 µg/mL	9.74	> 0.1 µg/mL	> 0.1 µg/mL	0.067 µg/mL (≈ 0.0805 µM)
CCCCC[C@H](NC(=O)OC(C)(C)C)[C@@H](O)C(=O)O[C@H]1C[C@@]2(O)[C@@H](OC(=O)c3ccccc3)[C@@H]3[C@]4(OC(C)=O)CO[C@@H]4C[C@H](O)[C@@]3(C)[C@@H](O)[C@H](OC(C)=O)C(=C1C)C2(C)C	0.012 µg/mL (≈ 0.0142 µM)	2	0.014 µg/mL (≈ 0.0165 µM)	0.016 µg/mL (≈ 0.0189 µM)	0.016 µg/mL (≈ 0.0189 µM)
CC(=O)O[C@@H]1C2=C(C)[C@@H](OC(=O)[C@H](O)[C@@H](NC(=O)OC(C)(C)C)C(C)O)C[C@@](O)([C@@H](OC(=O)c3ccccc3)[C@@H]3[C@]4(OC(C)=O)CO[C@@H]4C[C@H](O)[C@@]3(C)[C@H]1O)C2(C)C (mixture of isomers)	–	1.2	–	–	–
CC(=O)O[C@@H]1C2=C(C)[C@@H](OC(=O)[C@H](O)[C@@H](NC(=O)OC(C)(C)C)[C@H](O)CO)C[C@@](O)([C@@H](OC(=O)c3ccccc3)[C@@H]3[C@]4(OC(C)=O)CO[C@@H]4C[C@H](O)[C@@]3(C)[C@H]1O)C2(C)C	> 0.1 µg/mL	2.71	> 0.1 µg/mL	> 0.1 µg/mL	> 0.1 µg/mL
CC(=O)O[C@@H]1C2=C(C)[C@@H](OC(=O)[C@H](O)[C@@H](NC(=O)OC(C)(C)C)C(C)O)C[C@@](O)([C@@H](OC(=O)c3ccccc3)[C@@H]3[C@]4(OC(C)=O)CO[C@@H]4C[C@H](O)[C@@]3(C)[C@H]1O)C2(C)C (single isomer, unassigned) [listing 1 of 2 here]	> 0.1 µg/mL	–	> 0.1 µg/mL	> 0.1 µg/mL	> 0.1 µg/mL
CC(=O)O[C@@H]1C2=C(C)[C@@H](OC(=O)[C@H](O)[C@H](CC(C)C)NC(=O)OC(C)(C)C)C[C@@](O)([C@@H](OC(=O)c3ccccc3)[C@@H]3[C@]4(OC(C)=O)CO[C@@H]4C[C@H](O)[C@@]3(C)[C@H]1O)C2(C)C	0.00012 µg/mL (≈ 0.000144 µM)	0.95	0.0009 µg/mL (≈ 0.00108 µM)	0.00036 µg/mL (≈ 0.000433 µM)	0.00038 µg/mL (≈ 0.000457 µM)
CC(=O)O[C@@H]1C2=C(C)[C@@H](OC(=O)[C@H](O)[C@@H](NC(=O)OC(C)(C)C)C(C)O)C[C@@](O)([C@@H](OC(=O)c3ccccc3)[C@@H]3[C@]4(OC(C)=O)CO[C@@H]4C[C@H](O)[C@@]3(C)[C@H]1O)C2(C)C (single isomer, unassigned) [listing 2 of 2 here]	–	0.8	–	–	–
CC(=O)O[C@@H]1C2=C(C)[C@@H](OC(=O)[C@H](O)[C@@H](NC(=O)OC(C)(C)C)c3ccccc3)C[C@@](O)([C@@H](OC(=O)c3ccccc3)[C@@H]3[C@]4(OC(C)=O)CO[C@@H]4C[C@H](O)[C@@]3(C)[C@H]1O)C2(C)C	0.003 µg/mL (≈ 0.00352 µM)	0.87	0.0004 µg/mL (≈ 0.00047 µM)	0.0025 µg/mL (≈ 0.00293 µM)	0.00016 µg/mL (≈ 0.000188 µM)
COC[C@H](NC(=O)c1ccccc1)[C@@H](O)C(=O)O[C@H]1C[C@@]2(O)[C@@H](OC(=O)c3ccccc3)[C@@H]3[C@]4(OC(C)=O)CO[C@@H]4C[C@H](O)[C@@]3(C)[C@@H](O)[C@H](OC(C)=O)C(=C1C)C2(C)C	> 0.1 µg/mL	3.14	> 0.1 µg/mL	> 0.1 µg/mL	0.079 µg/mL (≈ 0.0959 µM)
CC(=O)O[C@@H]1C2=C(C)[C@@H](OC(=O)[C@H](O)[C@@H](NC(=O)OC(C)(C)C)C3CCCCC3)C[C@@](O)([C@@H](OC(=O)c3ccccc3)[C@@H]3[C@]4(OC(C)=O)CO[C@@H]4C[C@H](O)[C@@]3(C)[C@H]1O)C2(C)C	0.0065 µg/mL (≈ 0.00758 µM)	0.57	0.0057 µg/mL (≈ 0.00664 µM)	0.014 µg/mL (≈ 0.0163 µM)	0.005 µg/mL (≈ 0.00583 µM)
CC(=O)O[C@@H]1C2=C(C)[C@@H](OC(=O)[C@H](O)[C@H](Cc3ccccc3)NC(=O)OC(C)(C)C)C[C@@](O)([C@@H](OC(=O)c3ccccc3)[C@@H]3[C@]4(OC(C)=O)CO[C@@H]4C[C@H](O)[C@@]3(C)[C@H]1O)C2(C)C	> 0.1 µg/mL	> 17.1	> 0.1 µg/mL	> 0.1 µg/mL	> 0.1 µg/mL
C=C[C@H](NC(=O)OC(C)(C)C)[C@@H](O)C(=O)O[C@H]1C[C@@]2(O)[C@@H](OC(=O)c3ccccc3)[C@@H]3[C@]4(OC(C)=O)CO[C@@H]4C[C@H](O)[C@@]3(C)[C@@H](O)[C@H](OC(C)=O)C(=C1C)C2(C)C	0.0011 µg/mL (≈ 0.00137 µM)	0.92	0.0044 µg/mL (≈ 0.00549 µM)	0.016 µg/mL (≈ 0.02 µM)	0.0018 µg/mL (≈ 0.00224 µM)
CC(=O)O[C@@H]1C2=C(C)[C@@H](OC(=O)[C@H](O)[C@H](C)NC(=O)OC(C)(C)C)C[C@@](O)([C@@H](OC(=O)c3ccccc3)[C@@H]3[C@]4(OC(C)=O)CO[C@@H]4C[C@H](O)[C@@]3(C)[C@H]1O)C2(C)C	0.015 µg/mL (≈ 0.019 µM)	1.08	0.019 µg/mL (≈ 0.0241 µM)	0.043 µg/mL (≈ 0.0544 µM)	0.0083 µg/mL (≈ 0.0105 µM)
CC(=O)O[C@@H]1C2=C(C)[C@@H](OC(=O)[C@H](O)[C@H](COc3ccccc3)NC(=O)c3ccccc3)C[C@@](O)([C@@H](OC(=O)c3ccccc3)[C@@H]3[C@]4(OC(C)=O)CO[C@@H]4C[C@H](O)[C@@]3(C)[C@H]1O)C2(C)C	0.092 µg/mL (≈ 0.104 µM)	5.81	0.084 µg/mL (≈ 0.0948 µM)	> 0.1 µg/mL	0.039 µg/mL (≈ 0.044 µM)
